Reference: ChEMBL document CHEMBL1629712, “Design, synthesis and discovery of 5-hydroxyaurone derivatives as growth inhibitors against HUVEC and some cancer cell lines” (Eur J Med Chem, 2010)

Assays:
A549 = assay: Antiproliferative activity against human A549 cells after 96 hrs by MTT assay; format: functional, cell-based; details: A549, 96 h
Outline: (§1)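 MTT viability. Seeding was 1000 cells/well for HUVEC, 1500 for MCF-7 and CCC-HPF-1, and 2000 for A549. After 20 h attachment, compound or carrier was added from 2% DMSO/PBS stocks (final DMSO 0.1%), in triplicate per concentration.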

MCF7 = assay: Antiproliferative activity against human MCF7 cells after 96 hrs by MTT assay; details: MCF7, 96 h
HUVEC = assay: Antiangiogenic activity in HUVEC after 96 hrs by MTT assay; format: functional, cell-based; details: Homo sapiens; outline: as §1
[1] = Antiproliferative activity against human CCC-HPF1 cells after 96 hrs by MTT assay; format: cell-based; outline: as §1
[2] = Selectivity ratio of CC50 for human CCC-HPF1 cells to IC50 for HUVEC; format: ADME, cell-based; details: CCC-HPF1 cells versus HUVEC, read-out: Ratio CC50/IC50

Row | IC50 (A549) | IC50 (MCF7) | SMILES | IC50 (HUVEC) | CC50 at 96 h [1] | selectivity ratio [2]
1 | ≥ 50 µM | ≥ 50 µM | CO[C@@H]1[C@H](OC(=O)/C=C/C=C/C=C/C=C/C(=O)O)CC[C@]2(CO2)[C@H]1[C@@]1(C)O[C@@H]1CC=C(C)C [FUMAGILLIN] | 0.0089 µM |  | 
2 | 18.7 µM | 10.1 µM | CN(C)c1ccc(/C=C2\Oc3ccc(O)cc3C2=O)cc1 | 1.35 µM | 25.1 µM | 20
